In the EternaBench riboswitch data:

Tested on: MS2 coat protein
Experiment: apparent Kd, MS2 coat protein; higher = weaker binding; RNA-MaP array; FMN 200 µM where present
Method in brief: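 The apparent Kd is the median of filtered binding-curve fits, one per cluster, to green signal normalised to red-channel RNA signal and control-cluster median Fmax. The clusters were on Illumina sequencing chips, and stalled E. coli RNA polymerase had transcribed the designs on them. Titration used SNAP-549-labelled MS2 coat protein from 0.7 or 1.5 nM, doubling to 3 µM, without and then with constant ligand, in 100 mM Tris-HCl pH 7.5, 80 mM KCl, 4 mM MgCl2, BSA, DTT, yeast tRNA and Tween-20.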

[1] = designed as: OFF switch for flavin mononucleotide, no ligand
[2] = ligand present: flavin mononucleotide, designed as: OFF switch for flavin mononucleotide
[3] = designed as: ON switch for flavin mononucleotide, no ligand
[4] = ligand present: flavin mononucleotide, designed as: ON switch for flavin mononucleotide

Sequence | apparent Kd [1] [nM] | apparent Kd [2] [nM] | apparent Kd [3] [nM] | apparent Kd [4] [nM]
GGAUUACAUGAGGAUCACCCAUGUGAGGAUAUCGAUGUCCUGGGUGGAGUGCGGGACUCGAGAAGGCACUUGGA | 60.5 | 229 | – | –
GUUAGUUAAGGAUAUACAGGGAGCUGCGGCGUCUCGCCGCAACAUGAGGAUCACCCAUGUAGAAGGUAGCCGUU | 76.4 | 121 | – | –
UGUUGAUAGCAGAAGGACAUGAGGAUCACCCAUGUAUGGAUACAAAUAUAUGUAGGAUAUGCUAUUAACUAAGAGUGAGCGUUC | 9.12 | 24.4 | – | –
GUGGUCAGACAUGAGGAUCACCCAUGUGGAAUAAAUAAGGAACAGGAUAUCUAAUAUAGGAUAUAAGAGAAGGGUUGGUUGGUG | – | – | 81.7 | 93.6
GGCUGGUGACAGCAUCCAUCAAAACAUGAGGAUCACCCAUGUAGAAGGCUGUACGGUUACCGUACAGAGGAUAUACAAUGAUGG | 6.96 | 9.46 | – | –
UGAUCGAGAGAUCUUAGAUUCUGGUAGGAUAUACAUUAAAAGCGCUUUACAUGAGGAUCACCCAUGUAGAAGGACUAGAGUCUA | 7.51 | 9.42 | – | –
UUGGACGUCGUAGGAUAUGUAGGAUAUUCCUACAUGAGGAUCACCCAUGUUGACCUGGAAGAAGGACAGAAGGACGAUGUCCAU | – | – | 64.2 | 4.64
GUAGCAACAUGAGGAUCACCCAUGUAGGAUAUCGCUAUUGUAAUCAUGAAACAUGAUUACAAUAGCGAGAAGGACAUAAGCUAC | 6.67 | 8.84 | – | –
UUGGACGUCGUAGGCUAUGUAGGAUAUUCCUACAUGAGGAUCACCCAUGUUGACAUGGAAGAAGGACAGAAGGACGAUGUCCAU | – | – | 173 | 4.35
AGUCGGUUCUUUUAACAUGAGGAUCACCCAUGUAUUUGCAACUAGGAUAUCGAUAAUUAUUUCGUCGAGAAGGAGUAUACAUAA | 24.2 | 38.5 | – | –
GUAACAUGAGGAUCACCCAUGUAUAGAACACUCAAUAGAUCUGAGGAUAUAGUGGAAUUUACACACUAGAAGGCAGUGGGUACA | – | – | 53.9 | 31.9
AAUAAUAAGGAGGAUAUCGUAUCGGAAACGAUACGAGAAGGCUUAACAUGAGGAUCACCCAUGUUCCUCAAUAA | 31 | 74.8 | – | –
GCUGCGUACGUAGGAUAUACAUGAGGAUCACCCAUGUAACUCGGACUCUAAGCGGGUGCGCGCAUGUAGAAGGACGGGCGAGCC | 33.3 | 57.2 | – | –
UAUGGGUGUGUGAGGAUAUACGAAGGCAGUGGCCAGUAGAAGGUACAUGAGGAUCACCCAUGUGUCCAAAAGUG | 14.1 | 18.4 | – | –
UGUCAUUUACAGAAGGGUAGUUGGGUUUUACAUGAGGAUCACCCAUGUUUUACAGGAUAUGUGUUUUGUUAAUAUUAAAGUUCA | 72.9 | 113 | – | –
AAUAAACAUGAGGAUCACCCAUGUAAGGAUAUGCGAACAAUAAGAAGACAAUAAUAAAGCAGAAGGUACAAGAG | 78.1 | 96.2 | – | –
UAUUGCGCCGUAAAAUAACACAUGAGGAUCACCCAUGUGACACAGGAUAUGACCAGAUCAGAAAGUCAGAAGGGUGAAAACGGC | – | – | 99.6 | 21.6
GAGAAGUGAGGAUAUGCUGCUCGUCACUUGCGUGAUGAGUAGCAGAAGGCACAUGAGGAUCACCCAUGUAAAGG | 133 | 244 | – | –
CGGUCGAUAUCAGGAUAUCGUUUAAUUACAUGAGGAUCACCCAUGUUGACAUGGAAUAUAACAUGCGAGAAGGGAUUACGAUCG | – | – | 13.9 | 9.85
AUUAUGACCGAGUAAAGCUUCAAAACAUGAGGAUCACCCAUGUAGGAUAUCAGCACGAUAAGUGCUGAGAAGGACAUCUCGGUC | 14.3 | 15.1 | – | –
